The source of these data is PubChem BioAssay.

Active and inactive are the calls of the source.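 The calls were made as follows, unless noted: active = viability at or under a set limit in both replicates, limit being median viability minus 3 SD (cut at about 48% in these data, passing the limit was not always enough); inconclusive = at or under the limit in just one replicate; inactive = at or above the limit in both replicates.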

The nature of assay [1]: reduced viability of SK-BR-3 breast cancer cells – cell-based, 24 h, human, pilot screen (AID 572;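 active = viability at or below 10% of carrier control in both of two separate runs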;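 also: compound exposure lasted between 18 and 24 h rather than exactly 24 h; 100% = carrier-treated control wells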). As to conditions: SK-BR-3 viability, CellTiter-Glo luminescence, at 10 µM, stronger effect = lower value.
Assay [2] can be described thus: HUVEC growth inhibition – cell-based, human, primary screen (AID 575;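 active = viability at or below 30% in both replicate assays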;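 also: 100% = median of untreated cell wells with 0.1% DMSO on each plate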). As to conditions: HUVEC proliferation, CellTiter-Glo luminescence, 72 h; at 10 µM; stronger effect = lower value. Summed up:
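system = HUVEC primary cells | amount = 1250 cells/well | buffer or medium = supplemented EBM, 2% fetal bovine serum | dosing = single-point 10 µM, DMSO 0.1% final | times = 72 h compound incubation | detection = CTG luminescence | read-out = % viability relative to median vehicle-well signal on each plate | control set = vehicle and MePR control wells | format = collagen-coated 384-well format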
A general note: ATP-based viability assays read luminescence as a measure of living cells.

Assay [3] in a line: H69AR cell proliferation blockers – human, duplicate replicates, primary screen (AID 580).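 Also: 100% = mean luminescence of untreated wells and 0% = no signal.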 As to conditions: H69AR lung tumor cells viability, ATP luminescence, 72 h; at 10 µM; stronger effect = lower value.
The nature of assay [4]: MRP1 drug-resistance reversers in H69AR cells – cell-based, doxorubicin co-treatment, pilot screen (AID 601;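 active = viability loss from added drug above about 55%, and viability with drug at most 40%, in both replicates, limit read from the data, passing the limit was not always enough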). As to conditions: CellTiter-Glo, 72 h, at 10 µM; for differential viability (reversal): stronger effect = higher value.
A short description of assay [5]: yeast transport mutant growth inhibition pilot in 384-well plates, post-Golgi transport modulator project (AID 636; in the data active = inhibition above about 31%). As to conditions: absorbance 615 nm, about 18 h, stronger effect = higher value.
Assay [6] is described as follows: growth suppression of yeast trafficking mutant, preliminary HTS, modulators of trafficking downstream of Golgi apparatus project, 1536-format plate, OD 615 nm (AID 637; in the data active = inhibition above about 30%). As to conditions: yeast transport mutant growth, absorbance 615 nm, 18 h; stronger effect = higher value.
Where [7] appears, read: H69AR cells + 2 uM doxorubicin, measured here: viability with 2 uM doxorubicin, stronger effect = lower value.
The mark [8] stands for this setting: H69AR cells, compound alone cytotoxicity.

Usually viability stands for a read-out of living cells in per cent, often relative to untreated cells. Broadly, the inhibition is the relative decrease from the control value, in per cent. `O=C(Nc1ccc2c(c1)nc1n2CCN(Cc2ccccc2)C1)c1cccs1`: the viability in assay [1] is 76.5% (inactive); in assay [2], 88.7% (inactive); in assay [3] it was 80.2% (inactive); in assay [4] (setting [7]), 92.6%; in assay [4] (setting [8]), 80.2%. The differential viability (reversal) in assay [4] (H69AR cells + 2 uM doxorubicin) was -12.4% (inactive). Moreover, the inhibition in assay [5] is -5.89% (inactive); in assay [6], 6.19% (inactive).
Regarding `CCN(CC)CCCN1C(=O)C(=O)/C(=C(/O)c2ccc3c(c2)OCO3)C1c1ccccn1` (centres undefined), the viability in assay [1] was 97% (inactive); in assay [2] it was 82.4% (inactive); in assay [3], 93.3% (inactive); in assay [4] (setting [7]) it was 88.6%; in assay [4] (setting [8]), 93.3%. The differential viability (reversal) in assay [4] (H69AR cells + 2 uM doxorubicin) was 4.7% (inactive). The inhibition in assay [5] is -5.89% (inactive); in assay [6] it was 0.32% (inactive).
With `Cc1cc(=O)n(CCO)c(O)c1C#N`, the viability in assay [1] is 81.5% (inactive); in assay [2], 107% (inactive); in assay [3] it was 95.1% (inactive); in assay [4] (setting [7]) it was 101%; in assay [4] (setting [8]), 95.1%. Moreover, in assay [4] (H69AR cells + 2 uM doxorubicin), the differential viability (reversal) was -5.74% (inactive). The inhibition in assay [5] was -3.95% (inactive); in assay [6] it was 22.8% (inactive).
Regarding `CCOC(=O)N1CCN(C(=O)c2cn(CC)c3cc(N4CCN(C)CC4)c(F)cc3c2=O)CC1`, the viability in assay [1] was 100% (inactive); in assay [2], 101% (inactive); in assay [3], 104% (inactive); in assay [4] (setting [7]), 103%; in assay [4] (setting [8]), 104%. For the same molecule, in assay [4] (H69AR cells + 2 uM doxorubicin), the differential viability (reversal) was 1.33% (inactive). In addition, the inhibition in assay [5] was -7.26% (inactive); in assay [6], 7.74% (inactive).
Consider `O=C(O)c1ccc(CSc2ncn[nH]2)cc1`, for which the viability in assay [1] is 107% (inactive); in assay [2] it was 105% (inactive); in assay [3], 94.4% (inactive); in assay [4] (setting [7]), 101%; in assay [4] (setting [8]), 94.4%. The differential viability (reversal) in assay [4] (H69AR cells + 2 uM doxorubicin) is -6.27% (inactive). Besides, the inhibition was -6.16% (inactive) in assay [5] and 0.55% (inactive) in assay [6].
For the molecule `O=c1c2ccccc2[nH]c(=S)n1CCN1CCC(=C(c2ccc(F)cc2)c2ccc(F)cc2)CC1`, the viability is 113% (inactive) in assay [1]; 18.2% (active) in assay [2]; 78.8% (inactive) in assay [3]; 83.6% in assay [4] (setting [7]); 78.8% in assay [4] (setting [8]). For the same molecule, the differential viability (reversal) in assay [4] (H69AR cells + 2 uM doxorubicin) was -4.72% (inactive). For the same molecule, the results for the inhibition in assay [5] and in assay [6] were 83% (active) and 71% (active), respectively.
On to `O=S1(=O)CCN2C(=N1)SC1=C2CCN(Cc2ccccc2)C1`, for which the viability in assay [1] was 106% (inactive); in assay [2] it was 96.7% (inactive); in assay [3], 89% (inactive); in assay [4] (setting [7]), 90.2%; in assay [4] (setting [8]), 89%. Moreover, in assay [4] (H69AR cells + 2 uM doxorubicin), the differential viability (reversal) was -1.18% (inactive). The inhibition in assay [5] was -9.04% (inactive); in assay [6] it was 3.09% (inactive).
As for `CCCC(=O)Nc1nnc(CC(=O)N2CCCC2)s1`, the viability is 90% (inactive) in assay [1]; 113% (inactive) in assay [2]; 96.9% (inactive) in assay [3]; 89.5% in assay [4] (setting [7]); 96.9% in assay [4] (setting [8]). The differential viability (reversal) in assay [4] (H69AR cells + 2 uM doxorubicin) was 7.37% (inactive). Besides, the inhibition in assay [5] was -9.73% (inactive); in assay [6] it was -5.27% (inactive).
Consider `COc1ccc(OCC(=O)Nc2ccc(N3CCOCC3)c(Cl)c2)cc1`, for which the viability was 99% (inactive) in assay [1]; 96.1% (inactive) in assay [2]; 90.3% (inactive) in assay [3]; 88.2% in assay [4] (setting [7]); 90.3% in assay [4] (setting [8]). Besides, the differential viability (reversal) in assay [4] (H69AR cells + 2 uM doxorubicin) is 2.16% (inactive). The inhibition in assay [5] is -4.25% (inactive); in assay [6], -2.1% (inactive).
On to `O=C(NCCN1CCOCC1)C1CCC(=O)N1Cc1ccccc1Cl` (centres undefined), for which the viability in assay [1] is 148% (inactive); in assay [2] it was 96.4% (inactive); in assay [3], 90% (inactive); in assay [4] (setting [7]), 86.3%; in assay [4] (setting [8]), 90%. Also, in assay [4] (H69AR cells + 2 uM doxorubicin), the differential viability (reversal) was 3.78% (inactive). Moreover, the inhibition in assay [5] was -1.43% (inactive); in assay [6] it was -1.48% (inactive).
Regarding `CCCN1Cc2cccc(C(=O)NC3CCCC3)c2C1=O`, the viability in assay [1] is 111% (inactive); in assay [2], 91.5% (inactive); in assay [3], 87.9% (inactive); in assay [4] (setting [7]), 82.8%; in assay [4] (setting [8]) it was 87.9%. Moreover, the differential viability (reversal) in assay [4] (H69AR cells + 2 uM doxorubicin) is 5.09% (inactive). Besides, the inhibition was -7.47% (inactive) in assay [5] and 6.36% (inactive) in assay [6].
`N#CC1=C(N)OC2=C(C(=O)CCC2)C1CCc1ccccc1` (centres undefined): the viability in assay [1] was 98% (inactive); in assay [2], 91.9% (inactive); in assay [3], 103% (inactive); in assay [4] (setting [7]), 89.3%; in assay [4] (setting [8]) it was 103%. In assay [4] (H69AR cells + 2 uM doxorubicin), the differential viability (reversal) was 14.2% (inactive). Besides, the inhibition is -6.08% (inactive) in assay [5] and 1.64% (inactive) in assay [6].
For the molecule `CC(=O)OC(C(=O)NC1CCCCC1)c1ccncc1` (centres undefined), the viability is 88% (inactive) in assay [1]; 98% (inactive) in assay [2]; 109% (inactive) in assay [3]; 87.7% in assay [4] (setting [7]); 109% in assay [4] (setting [8]). Moreover, the differential viability (reversal) in assay [4] (H69AR cells + 2 uM doxorubicin) is 21.3% (inactive). Besides, the inhibition was -0.14% (inactive) in assay [5] and -0.48% (inactive) in assay [6].
